Active and inactive are the calls of the source.
Legend:
Mus musculus [1] = assay: Hepatotoxicity in Swiss mouse assessed as change in plasma ALT level at 10 mg/kg, ip for 7 days; format: toxicity, organism-based; set-up: dose 10 mg/kg, route intraperitoneal; details: in vivo, 168 h
In short: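 Mice dosed daily ip at 10 mg/kg for 7 days; vehicle was saline or Tris/HCl pH 8.0. Plasma AST and ALT measured with a diagnostic kit.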

Mus musculus [2] = assay: Antinociceptive activity in Swiss mouse assessed as inhibition of carrageenan-induced mechanical hyperalgesia at 1 to 3 mg/kg, ip administered 30 mins prior to carrageenan-challenge measured after 5 hrs by electronic pressure-meter test; format: functional, organism-based
In short: (§1)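 Doses of 1–10 mg/kg given ip 30 min before intraplantar carrageenan (300 μg/paw). Electronic pressure-meter applied to mice on a wire grid floor; paw withdrawal with flinching was the end point, and each value is the average of three readings. Result reported as Δ withdrawal threshold (g) from baseline at 1, 3 and 5 h. Six mice per group; two-way ANOVA.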

Mus musculus [3] = assay: Antioxidant activity in Swiss mouse assessed as prevention of carrageenan-induced decrease in 2,2'-Azinobis(3-ethylbenzothiazoline 6-sulfonic acid) scavenging ability at 10 mg/kg, ip administered 30 mins prior to carrageenan-challenge measured after 3 hrs by spectrophotometric analysis; format: functional, organism-based; set-up: dose 10 mg/kg
In short: (§2)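 Given at 10 mg/kg ip 30 min before intraplantar carrageenan; plantar skin taken at 3 h, two mice pooled per sample. Tissue homogenized in 1.15% KCl. FRAP: 37 °C for 30 min, absorbance at 595 nm. ABTS: diluted to A730 0.80 in PBS pH 7.4, read at 730 nm after 6 min. Both expressed as Trolox equivalents/mg tissue (Trolox standard 1.5–30 μmol/L final).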

Mus musculus [4] = assay: Antinociceptive activity in Swiss mouse assessed as inhibition of capsaicin-induced paw flinching at 10 mg/kg, ip administered 30 mins prior to capsaicin-challenge measured after 5 mins; format: functional, organism-based; set-up: dose 10 mg/kg
In short: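 Pretreatment ip 30 min before intraplantar capsaicin (1.6 μg/paw), given after an adaptation period. Mice observed individually for 5 min afterwards. Total flinches and time spent licking the injected paw were scored. Six mice per group; representative of two experiments; one-way ANOVA with Tukey's test.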

Mus musculus [5] = assay: Antinociceptive activity in Swiss mouse assessed as inhibition of phenyl-p-benzoquinone-induced writhing response at 10 mg/kg, ip administered 30 mins prior to phenyl-p-benzoquinone-challenge measured for 20 mins; format: functional, organism-based; set-up: dose 10 mg/kg
In short: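 Pretreatment ip 30 min before ip phenyl-p-benzoquinone (1890 μg/kg in 2% DMSO/saline). Cumulative writhing score counted over 20 min. Six mice per group; representative of two experiments.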

Mus musculus [6] = assay: Antinociceptive activity in Swiss mouse assessed as inhibition of formalin-induced paw flinching at 10 mg/kg, ip administered 30 mins prior to formalin-challenge measured after 30 mins; format: functional, organism-based; set-up: dose 10 mg/kg
In short: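 Given ip 30 min before intraplantar formalin (25 μL of 1.5% in saline). Paw flinches and licking time recorded from 0 to 30 min in 5-min bins, covering the first (0–5 min) and second (10–30 min) phases. Six mice per group; representative of two experiments.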

Mus musculus [7] = assay: Antinociceptive activity in Swiss mouse assessed as inhibition of capsaicin-induced mechanical hyperalgesia at 10 mg/kg, ip administered 30 mins prior to capsaicin-challenge measured after 1 to 5 hrs by electronic pressure-meter test; format: functional, organism-based; set-up: dose 10 mg/kg
In short: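 Dosed at 10 mg/kg ip 30 min before intraplantar capsaicin (1.6 μg/paw). Mechanical hyperalgesia measured by electronic pressure-meter as Δ withdrawal threshold (g), average of three readings. Thermal hyperalgesia measured as hot-plate latency at 55 °C with a 30 s cutoff. Both read at 1, 3 and 5 h. Six mice per group.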

Mus musculus [8] = assay: Antiinflammatory activity in Swiss mouse assessed as inhibition of carrageenan-induced IL-6 production 10 mg/kg, ip administered 30 mins prior to carrageenan-challenge measured after 3 hrs by ELISA; format: functional, organism-based; set-up: dose 10 mg/kg; details: at 10 mg/kg
In short: (§3)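 Compound given ip in saline 30 min before intraplantar carrageenan (300 μg/paw). Paw skin taken 3 h later and homogenized in 500 μL buffer with protease inhibitors. TNF-α, IL-1β, IL-6, IL-33 and IL-10 measured by ELISA, reported as pg/100 mg tissue. Saline-injected paws served as controls. Six mice per group; representative of two experiments.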

Mus musculus [9] = assay: Neurotoxicity in Swiss mouse assessed as change in motor response at 10 mg/kg, ip after 1.5 hrs by rotarod test (reference value: 180 seconds); format: toxicity, organism-based; set-up: dose 10 mg/kg, route intraperitoneal; details: in vivo
In short: (§4)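 Rota-rod with a 2.5 cm bar at 22 rpm. Mice pre-selected 24 h earlier by staying on the bar for two consecutive 180 s periods. Given 10 mg/kg ip (vehicle 2% DMSO in saline) and tested at 1.5, 3.5 and 5.5 h, with a 180 s cutoff. n = 6.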

Mus musculus [10] = assay: Antioxidant activity in Swiss mouse assessed as prevention of carrageenan-induced decrease in GSH levels at 10 mg/kg, ip administered 30 mins prior to carrageenan-challenge measured after 3 hrs by UV-vis spectrophotometric analysis; format: functional, organism-based; set-up: dose 10 mg/kg
In short: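 Given at 10 mg/kg ip 30 min before intraplantar carrageenan (300 μg/paw); plantar skin taken at 3 h, four paws pooled per sample. Tissue homogenized in 0.02 M EDTA with TCA and centrifuged. Supernatant reacted with DTNB in Tris 0.4 M pH 8.9; absorbance read at 412 nm after 5 min. Reported as nmol GSH/mg tissue. Three pools per experiment.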

Mus musculus [11] = assay: Antiinflammatory activity in Swiss mouse assessed as inhibition of carrageenan-induced IL-33 production 10 mg/kg, ip administered 30 mins prior to carrageenan-challenge measured after 3 hrs by ELISA; format: functional, organism-based; set-up: dose 10 mg/kg; details: at 10 mg/kg; in short: as §3
Mus musculus [12] = assay: Antinociceptive activity in Swiss mouse assessed as inhibition of acetic acid-induced writhing response at 0.3 mg/kg, ip administered 30 mins prior to acetic acid-challenge measured for 20 mins; format: functional, organism-based; set-up: dose 0.3 mg/kg
In short: (§5)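 Doses of 0.3–10 mg/kg given ip in saline 30 min before ip acetic acid (0.8% v/v in saline, 10 mL/kg). Cumulative abdominal writhing counted over 20 min and presented in 2-min intervals. Six mice per group; representative of two experiments.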

Mus musculus [13] = assay: Antinociceptive activity in Swiss mouse assessed as inhibition of complete Freund's adjuvant-induced mechanical hyperalgesia at 10 mg/kg, ip administered 24 hrs after complete Freund's adjuvant-challenge for seven days by electronic pressure-meter test; format: functional, organism-based; set-up: dose 10 mg/kg
In short: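 Treatment at 10 mg/kg ip given daily, starting 24 h after intraplantar CFA (10 μL/paw), for seven days. Electronic pressure-meter (Δ threshold, g) and hot plate (55 °C, 30 s cutoff) read every 24 h over days 1–8. Six mice per group.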

Mus musculus [14] = assay: Antinociceptive activity in ip dosed Swiss mouse assessed as inhibition of acetic acid-induced writhing response administered 30 mins prior to acetic acid-challenge measured for 20 mins; format: functional, organism-based; in short: as §5
Mus musculus [15] = assay: Toxicity in Swiss mouse assessed as change in myeloperoxidase activity in stomach at 10 mg/kg, ip for 7 days by spectrophotometric analysis; format: organism-based; set-up: dose 10 mg/kg, route intraperitoneal; details: in vivo, 168 h
In short: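 Mice dosed daily ip at 10 mg/kg for 7 days. Stomach homogenized in 50 mM phosphate buffer pH 6.0 with 0.5% HTAB and centrifuged at 16100g. Supernatant mixed with o-dianisidine (0.167 mg/mL) and 0.015% H2O2; read at 450 nm three times within 1 min. Activity expressed as neutrophils ×10⁴/mg tissue against a neutrophil standard curve.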

Mus musculus [16] = assay: Antioxidant activity in Swiss mouse assessed as prevention of carrageenan-induced decrease in ferric-reducing ability potential at 10 mg/kg, ip administered 30 mins prior to carrageenan-challenge measured after 3 hrs by spectrophotometric analysis; format: functional, organism-based; set-up: dose 10 mg/kg; in short: as §2
Mus musculus [17] = assay: Antinociceptive activity in Swiss mouse assessed as inhibition of carrageenan-induced mechanical hyperalgesia at 10 mg/kg, ip administered 30 mins prior to carrageenan-challenge measured after 1 to 5 hrs by electronic pressure-meter test; format: functional, organism-based; set-up: dose 10 mg/kg; in short: as §1
Mus musculus [18] = assay: Neurotoxicity in Swiss mouse assessed as change in motor response at 10 mg/kg, ip after 5.5 hrs by rotarod test (reference value: 180 seconds); format: toxicity, organism-based; set-up: dose 10 mg/kg, route intraperitoneal; details: in vivo; in short: as §4

SMILES: O=c1cc(-c2ccc(O)cc2)oc2c([C@@H]3O[C@H](CO)[C@@H](O)[C@H](O)[C@H]3O)c(O)cc(O)c12 [VITEXIN]
- Activity (Mus musculus [1]): Non-toxic
- inhibition (Mus musculus [2]): Active
- Activity (Mus musculus [3]): Active
- inhibition (Mus musculus [4]): Active
- inhibition (Mus musculus [5]): Active
- inhibition (Mus musculus [6]): Active
- inhibition (Mus musculus [7]): Active
- inhibition (Mus musculus [8]): Active
- Time (Mus musculus [9]): 180 s
- Activity (Mus musculus [10]): Active
- inhibition (Mus musculus [11]): Active
- inhibition (Mus musculus [12]): Active
- inhibition (Mus musculus [13]): Active
- inhibition (Mus musculus [14]): Dose-dependent effect
- Activity (Mus musculus [15]): Non-toxic
- Activity (Mus musculus [16]): Active
- inhibition (Mus musculus [17]): Active
- Time (Mus musculus [18]): 180 s

— ChEMBL document CHEMBL2384933, “Vitexin inhibits inflammatory pain in mice by targeting TRPV1, oxidative stress, and cytokines” (J Nat Prod, 2013)
